From PubChem BioAssay
DSG3 Ab inh – inhibitors of pemphigus antibody binding to DSG3, primary screen, biochemical, bead-based, flow cytometry, scFv-GFP; Desmoglein-3 (Homo sapiens), P32926; binding (percent of control), % at 10 µM; hit rate 0.48% among 310,000; DSG3-coupled beads, scFv-anti-DSG3-GFP binding; stronger effect = lower value;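 active = binding more than 3 SD below its plate's average and above zero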
Target sequence (P32926 whole entry, looked up): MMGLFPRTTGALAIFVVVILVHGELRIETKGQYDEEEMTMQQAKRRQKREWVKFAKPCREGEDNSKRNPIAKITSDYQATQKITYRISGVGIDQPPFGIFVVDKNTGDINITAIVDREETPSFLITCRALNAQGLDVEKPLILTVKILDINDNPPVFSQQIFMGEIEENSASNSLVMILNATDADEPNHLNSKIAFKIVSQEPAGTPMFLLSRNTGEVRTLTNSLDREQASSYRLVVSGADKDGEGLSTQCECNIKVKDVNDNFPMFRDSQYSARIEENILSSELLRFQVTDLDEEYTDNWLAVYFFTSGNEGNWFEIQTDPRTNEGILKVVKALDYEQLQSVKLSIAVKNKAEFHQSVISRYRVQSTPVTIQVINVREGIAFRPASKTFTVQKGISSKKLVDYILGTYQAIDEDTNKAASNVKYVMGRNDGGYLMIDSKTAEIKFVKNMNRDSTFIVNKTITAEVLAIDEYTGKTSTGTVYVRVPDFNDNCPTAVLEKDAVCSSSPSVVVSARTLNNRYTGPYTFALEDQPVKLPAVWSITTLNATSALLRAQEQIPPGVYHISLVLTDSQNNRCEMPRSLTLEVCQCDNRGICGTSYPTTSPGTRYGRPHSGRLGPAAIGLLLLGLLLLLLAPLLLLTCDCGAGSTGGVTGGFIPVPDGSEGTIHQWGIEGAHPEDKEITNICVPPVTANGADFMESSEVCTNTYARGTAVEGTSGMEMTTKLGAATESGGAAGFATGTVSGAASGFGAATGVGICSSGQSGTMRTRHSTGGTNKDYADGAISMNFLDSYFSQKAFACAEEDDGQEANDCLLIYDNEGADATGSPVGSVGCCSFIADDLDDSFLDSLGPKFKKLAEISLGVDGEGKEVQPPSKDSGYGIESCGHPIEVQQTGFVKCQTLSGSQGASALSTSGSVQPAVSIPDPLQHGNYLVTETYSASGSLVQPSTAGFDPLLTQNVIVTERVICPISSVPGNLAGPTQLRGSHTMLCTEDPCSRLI
MEKK3 PB1 HTS – modulators of MEKK3-MEK5 PB1 binding, primary screen, biochemical, wildtype MEKK3, multiplex bead flow cytometry, Alexa488-MEK5; Mitogen-activated protein kinase kinase kinase 3 (Homo sapiens), Q99759; bead-based flow cytometry, Alexa488-MEK5 binding to MEKK3; actives lie on both sides; 0 = blocked by unlabeled MEK5, 100 = vehicle; binding response (% of control), % at 10 µM; hit rate 1.4% among 290,000; AID 1529, 2009;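 active = binding response more than 3 SD above or below the average of its plate-row segment, actives on both sides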;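 also: Alexa488 bead fluorescence after subtracting the streptavidin-only scavenger bead signal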
Apaf-1 inh – inhibitors of human Apaf-1 apoptosome, primary screen, biochemical, DEVD-Rh110 fluorescence, uHTS; Apoptotic protease-activating factor 1 (Homo sapiens), O14727; hit rate 0.71% among 330,000; reconstituted apoptosome caspase-3 activity; inhibition, % at 20 µM; active = inhibition of at least 40% at 20 µM;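 also: plate controls were DMSO wells for no effect and DEVD-CHO caspase inhibitor wells for full effect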
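Assay system: Apoptosome proteins | Medium: pH 7.5 Hepes buffer with CHAPS, BSA, DTT | Also added: Cytochrome c and DEVD-Rh110 substrate | Times: 30 min plus 50 min, RT | Detection: Rhodamine 110 fluorescence at Ex 480/Em 540 nm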
MEKK2wt PB1 HTS – modulators of MEK5 binding to wildtype MEKK2, primary screen, biochemical, multiplex bead flow cytometry, Alexa488-MEK5; Mitogen-activated protein kinase kinase kinase 2 (Homo sapiens), Q9Y2U5; Alexa488-MEK5 binding to MEKK2 WT; actives lie on both sides; hit rate 1.1% among 290,000; binding response (% of control), % at 10 µM; in the data active = binding response below about 67% or above about 130%
UBC13 inh – UBC13 polyubiquitin chain formation inhibitors, primary screen, biochemical, TR-FRET, uHTS; Ubiquitin-conjugating enzyme E2 N (Homo sapiens), P61088; inhibition, % at 20 µM; hit rate 0.47% among 330,000; AID 485273, 2010; in the data active = inhibition above about 45%, passing the limit was not always enough
MEKK2 mut-MEK5 – MEK5 binding signal on mutant MEKK2 PB1, primary screen, biochemical, multiplex bead flow cytometry, Alexa488-MEK5; Alexa488-MEK5 binding to MEKK2 mutant; percent response, % at 10 µM; hit rate 0.35% among 290,000; AID 1530, 2009; in the data active = percent response above about 24%, passing the limit was not always enough
Apaf-1 inh conf2 – Apaf-1 inhibitors, single-dose retest, confirmation, biochemical, fluorescence, DEVD-Rh110, 20 µM; shares compounds with Apaf-1 inh; reconstituted apoptosome, caspase-3 DEVD-Rh110 fluorescence; inhibition, % at 20 µM; hit rate 25% among 1,800;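 active = mean inhibition of at least 40% at 20 µM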;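 also: plate controls were DMSO wells for no effect and DEVD-CHO caspase inhibitor control wells for full effect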
Rh110 quench – Rh110 fluorescence interference by putative Apaf-1 inhibitors, confirmation, artefact control for Apaf-1 inhibitor project, biochemical, 20 µM; shares compounds with Apaf-1 inh; quenched caspase reaction; activation (fluorescence interference), % at 20 µM; 1,800 tested, under 10 active;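 active = signal rise of 40% or more at 20 µM, treated as a fluorescence artifact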
Fluor interf inh – fluorescence interference of Apaf-1 inhibitor hits, dose response, artefact control for Apaf-1 inhibitor project; shares compounds with Apaf-1 inh; fluorescence interference counterscreen, Apaf-1 assay format; IC50, µM; 460 tested, under 10 active; AID 588538, 2011; call rule not given here
* marks the source's active call; other numbers are inactive results; u = inconclusive; x = not tested or not shown. Only some compounds are listed: those with a hit (about 3.2% of all), similar ones and a draw of the others.

SMILES	DSG3 Ab inh	MEKK3 PB1 HTS	Apaf-1 inh	MEKK2wt PB1 HTS	UBC13 inh	MEKK2 mut-MEK5	Apaf-1 inh conf2	Rh110 quench	others
COc1ccc(NC(=O)NNc2cc(N3CCOCC3)nc(N3CCOCC3)n2)cc1	100	84	52*	90	-22	-6	30	0
CCN1CCN(Cc2ccc(NC(=O)c3ccc(C)c(NC(=O)c4ccc5n[nH]nc5c4)c3)cc2C(F)(F)F)CC1	105	115	1	88	-9	11	x	x
COc1ccccc1N(CC(=O)N1CCN(Cc2ccccc2)CC1)S(=O)(=O)c1ccccc1	98	x	x	x	x	x	x	x
CC(=O)N(/N=C1\Sc2ccccc2C1=O)c1cccc(C)c1	110	107	86*	107	-53	9	85*	5	Fluor interf inh=>100
COc1cc(OC)c(C=NNC(=S)NC23CC4CC(CC(C4)C2)C3)c(OC)c1	95	x	x	x	x	x	x	x
O=C1C(Cl)=C(NCc2cccnc2)C(=O)c2ccccc21	88	99	85*	100	-447	-2	65*	8	Fluor interf inh=>100
COc1cc2cc(NC(C)=O)cc(NCc3ccccc3)c2cc1OC	96	99	88*	107	-30	1	40	0	Fluor interf inh=>100
Cc1cc(=O)[nH]c(SCC(=O)N2C(C)CCCC2C)n1 (stereo unspecified)	x	102	3	104	0	0	x	x
O=C(COc1ccccc1)N1CCN=C1SCc1ccc(F)cc1	97	98	56*	95	15	-5	5	-27
CC1(C)Nc2ccc(O)cc2-c2c1ssc2=S	97	106	51*	104	-25	14	34	15
CC/C(=N/Nc1cccc(C)c1)c1cnnc(SC)n1	93	92	63*	92	-11	-1	13	5
CC1(c2ccc(OC(F)F)cc2)NC(=O)N(CC(=O)Nc2ccc(N3CCCCC3)cc2)C1=O (stereo unspecified)	99	x	53*	x	5	x	19	4
CC(=O)Nc1ccc(NC2=C/C(=N/S(=O)(=O)c3cccs3)c3ccccc3C2=O)cc1	x	124	90*	105	-79	-1	94*	-5	Fluor interf inh=>100
O=C(CSc1nccc(=O)[nH]1)c1cc2ccccc2o1	92	112	-7	102	2	1	x	x
O=C(Nc1ccc2c(c1)nc1n2CCN(C2CCCCC2)C1)c1ccco1	96	77	x	86	x	-10	x	x
CCCCc1nnc(NC(=O)CN2C(=O)NC3(CCCCC3)C2=O)s1	104	105	1	108	-2	4	x	x
O=C(NC1CCCC1)C1CCN(C(=O)c2ccc(Cl)cc2)CC1	x	103	1	104	2	6	x	x
COC(=O)c1ccccc1S(=O)(=O)N1CCC(C(=O)OC(C)C(=O)Nc2ccc(NC(C)=O)cc2)CC1 (stereo unspecified)	x	101	-5	108	5	2	x	x
c1ccc(CSc2ccc(-c3ccccn3)nn2)cc1	x	100	-11	81	13	-11	x	x
Cc1cc(N)ccc1-n1nc2ccccc2n1	117	x	-6	x	14	x	x	x
CCCCCn1c(N2CCC(Cc3ccccc3)CC2)nc2c1c(=O)[nH]c(=O)n2C	102	100	46*	92	17	2	32	11
Cn1c(OCc2cccnc2)nc2c1c(=O)n(Cc1ccccc1)c(=O)n2C	99	93	3	99	-1	-6	x	x
O=C(c1ccc(COc2ccc(Cl)cc2Cl)o1)N1CCCC1	u	103	18	101	-9	-2	x	x
COc1ccc(-c2ccc(CN3C(CC(C)C)C(=O)N(Cc4cn(CCC5OCCO5)nn4)CCS3(=O)=O)cc2)cc1OC (stereo unspecified)	103	x	x	x	x	x	x	x
COc1ccc(OCc2cc(C(=O)N3CCC(OC)CC3)no2)c2ccccc12	108	103	49*	108	0	7	25	6
SMILES	DSG3 Ab inh	MEKK3 PB1 HTS	Apaf-1 inh	MEKK2wt PB1 HTS	UBC13 inh	MEKK2 mut-MEK5	Apaf-1 inh conf2	Rh110 quench	others
O=C(N/N=C/c1ccc(-c2ccccc2[N+](=O)[O-])o1)c1cccnc1	86	102	79*	103	-46	7	43*	18	Fluor interf inh=>100
C#CCOCCOCCOCCNc1nc(N2CCN(C(=O)C([C@@H](C)O)n3cc([C@@H](N)CCCCN)nn3)CC2)nc(N2CCN(C(=O)[C@H](CC(N)=O)n3cc(C(N)[C@@H](C)CC)nn3)CC2)n1 (stereo partly specified)	94	x	0	x	21	x	x	x
COCCCn1c(=O)c2sccc2n(Cc2ccccc2C)c1=O	103	102	60*	102	-6	1	8	4
CCOc1ccc(S(=O)(=O)NCCC(=O)N2CCN(c3ccccc3O)CC2)cc1	107	x	1	x	2	x	x	x
COc1ccc(CCNC(=O)C/C(C)=N/NC(=O)c2cnccn2)cc1	99	105	-1	98	-14	-1	x	x
CCN(c1ccccc1)S(=O)(=O)c1ccc(Cl)c(NC(=O)CN2CCN(C)CC2)c1	x	x	52*	x	44	x	18	6
CCN1CCN(c2ccc(S(=O)(=O)N3CCOCC3)cc2NC(=O)CC(C)C)CC1	92	x	50*	x	25	x	37	4
CC(N=Cc1cccc(O)c1O)c1ccccc1 (stereo unspecified)	103	91	71*	91	-19	-8	10	-3
O=C(c1ccc(F)cc1)N1CCCC(C(=O)N2CCc3ccccc3C2)C1 (stereo unspecified)	x	102	2	107	4	3	x	x
O=C1Cc2ccccc2C(=O)N1OCc1ccc(Cl)cc1	99	124	95*	107	-44	0	29	10
Nc1nc(N)nc(-c2cc(O)ccc2O)n1	104	x	-2	x	12	x	x	x
